Measured values taken from ChEMBL document CHEMBL2331243, “Discovery and mechanism study of SIRT1 activators that promote the deacetylation of fluorophore-labeled substrate” (J Med Chem, 2013).
Calls of active or inactive are those of the source. No cut-off for these calls is given here.

Assays:
[1] = biological target: T1, NAD-dependent protein deacetylase sirtuin-1 (Homo sapiens) (UniProt Q96EB6); experiment: Activation of N-terminal His6-tagged SIRT1 (156 to 664 amino acid residues) (unknown origin) expressed in Escherichia coli BL21(DE3) using ac-RHKKac-AMC as substrate at 50 uM after 45 mins by fluorimetric analysis relative to control
T1 sequence (whole entry): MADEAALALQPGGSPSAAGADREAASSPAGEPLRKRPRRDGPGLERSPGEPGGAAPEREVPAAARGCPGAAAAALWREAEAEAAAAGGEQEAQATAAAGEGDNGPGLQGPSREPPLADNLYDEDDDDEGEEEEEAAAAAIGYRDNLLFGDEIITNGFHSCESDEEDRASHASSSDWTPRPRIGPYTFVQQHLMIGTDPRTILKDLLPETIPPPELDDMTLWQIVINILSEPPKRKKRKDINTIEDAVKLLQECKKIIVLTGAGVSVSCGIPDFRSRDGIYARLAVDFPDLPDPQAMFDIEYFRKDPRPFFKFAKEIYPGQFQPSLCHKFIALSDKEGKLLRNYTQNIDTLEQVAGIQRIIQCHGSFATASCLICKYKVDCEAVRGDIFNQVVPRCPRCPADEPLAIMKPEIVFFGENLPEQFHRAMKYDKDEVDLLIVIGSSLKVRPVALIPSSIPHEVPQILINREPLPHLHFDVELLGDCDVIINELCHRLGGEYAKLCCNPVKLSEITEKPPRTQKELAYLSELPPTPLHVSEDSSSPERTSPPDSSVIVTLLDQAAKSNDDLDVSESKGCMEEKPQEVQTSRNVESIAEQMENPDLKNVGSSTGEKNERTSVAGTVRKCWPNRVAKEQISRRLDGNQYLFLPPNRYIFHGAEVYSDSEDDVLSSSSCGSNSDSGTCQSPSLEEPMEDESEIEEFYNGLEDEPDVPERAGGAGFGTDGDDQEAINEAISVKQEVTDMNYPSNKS
Summary of the method: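 Fluorogenic deacetylation screen: 1 μM SIRT1 with 750 μM NAD⁺ and 31.25 μM ac-RHKK_ac-AMC in Tris buffer (25 mM Tris, 137 mM NaCl, 2.7 mM KCl, 1 mM MgCl₂, pH 8.0). Compounds at 50 μM from DMSO stocks; DMSO alone as blank. Trypsin then releases AMC from deacetylated peptide; fluorescence read at 340/490 nm.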

[2] = biological target: T2, NAD-dependent protein deacetylase sirtuin-1 (Homo sapiens, UniProt Q96EB6); experiment: Activation of N-terminal His6-tagged SIRT1 (156 to 664 amino acid residues) (unknown origin) expressed in Escherichia coli BL21(DE3) using ac-RHKKac-AMC as substrate after 45 mins by fluorometric analysis
T2 sequence (Q96EB6 whole entry): T1 sequence (whole entry)

[3] = biological target: T1, NAD-dependent protein deacetylase sirtuin-1 (Homo sapiens); experiment: Activation of N-terminal His6-tagged SIRT1 (156 to 664 amino acid residues) (unknown origin) expressed in Escherichia coli BL21(DE3) using ac-RHKKac-NH2 as substrate after 45 mins by HPLC analysis
[4] = biological target: T3, NAD-dependent protein deacetylase sirtuin-2 (Homo sapiens, UniProt Q8IXJ6); experiment: Activation of at N-terminal GST-tagged SIRT2 (34 to 356 amino acid residues) (unknown origin) expressed in Escherichia coli BL21(DE3) using ac-RHKKac-AMC as substrate after 45 mins by fluorometric analysis
T3 sequence (Q8IXJ6 whole entry): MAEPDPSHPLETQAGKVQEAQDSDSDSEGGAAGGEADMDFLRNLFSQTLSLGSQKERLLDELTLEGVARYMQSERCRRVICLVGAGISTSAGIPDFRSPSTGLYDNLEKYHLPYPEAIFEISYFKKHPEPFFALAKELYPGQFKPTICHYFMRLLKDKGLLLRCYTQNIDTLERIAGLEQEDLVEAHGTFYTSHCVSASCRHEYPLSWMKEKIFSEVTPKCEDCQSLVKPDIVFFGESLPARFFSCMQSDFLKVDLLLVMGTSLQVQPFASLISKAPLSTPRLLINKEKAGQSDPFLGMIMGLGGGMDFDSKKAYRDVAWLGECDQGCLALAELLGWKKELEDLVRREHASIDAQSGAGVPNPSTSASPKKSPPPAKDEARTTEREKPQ
Summary of the method: (§1)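 Fluorescent deacetylation assay in 25 mM Tris, 137 mM NaCl, 2.7 mM KCl, 1 mM MgCl₂, pH 8.0, with 750 μM NAD⁺ and 31.25 μM ac-RHKK_ac-AMC. Enzyme was 3.6 μM SIRT3 or 4.2 μM GST-SIRT2, set to match SIRT1 activity. Trypsin released AMC from the deacetylated peptide, read at ex 340 / em 490 nm. Compounds were added from DMSO (DMSO as blank): single point at 50 μM, or 3-fold DMSO dilution series. EC1.5 (concentration giving 50% activity increase) and maximum activation were fitted to a dose–response function.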

[5] = biological target: T4, NAD-dependent protein deacetylase sirtuin-2 (Homo sapiens) (UniProt Q8IXJ6); experiment: Activation of at N-terminal GST-tagged SIRT2 (34 to 356 amino acid residues) (unknown origin) expressed in Escherichia coli BL21(DE3) using ac-RHKKac-AMC as substrate at 50 uM after 45 mins by fluorometric analysis relative to control; summary of the method: as §1
T4 sequence (whole entry): T3 sequence (Q8IXJ6 whole entry)

[6] = biological target: T1, NAD-dependent protein deacetylase sirtuin-1 (Homo sapiens); experiment: Activation of SIRT1 in human MCF7 cells assessed as reduction in doxorubicin-induced acetyl-p53 level up to 100 uM after 6 hrs by Western blotting analysis; type: cell-based
Summary of the method: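 MCF-7 cells were seeded at 1 × 10⁵ per well in DMEM with 10% FCS and grown 24 h at 37 °C, 5% CO₂. Graded compound concentrations were added together with 0.1 μM TSA and 5 μM doxorubicin for 6 h. Lysate (50 μg protein) was run on a 9% gel and blotted with an anti-acetyl-p53 (Lys382) polyclonal antibody at 4 °C overnight, then HRP anti-rabbit IgG with chemiluminescence.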

## O=C(Nc1ccccc1-c1cn2c(CN3CCNCC3)csc2n1)c1ccncn1
[1]
  max activation: 270%
[2]
  EC50: 1.7 µM

## COc1ccc(C(=O)Nc2ccccc2-c2cn3c(CN4CCNCC4)csc3n2)c(OC)c1
[1]
  max activation: 197%
[2]
  EC50: 31 µM

## O=C(N/N=C/c1cc(Br)c(O)c(Br)c1O)c1ccc(-c2ccncc2)cc1
[1]
  max activation: 390%
[2]
  EC50: 1.6 µM

## O=C(N/N=C/c1cc(Br)c(O)c(Br)c1O)c1ccc(-c2ccccc2C(F)(F)F)cc1
[1]
  max activation: 216%
[2]
  EC50: 0.9 µM

## COc1cc(C(=O)Nc2ccccc2-c2cn3c(CN4CCNCC4)csc3n2)cc(OC)c1OC
[1]
  max activation: 271%
[2]
  EC50: 1.8 µM
[3]
  Activity: inactive

## O=C(Nc1ccccc1-c1cn2c(CN3CCNCC3)csc2n1)c1cc2ccccc2o1
[1]
  max activation: 381%
[2]
  EC50: 0.61 µM

## O=C(N/N=C/c1cc(Br)c(O)c(Br)c1O)c1ccc(-c2ccccc2)cc1
[1]
  max activation: 246%
[2]
  EC50: 1.7 µM

## O=C(N/N=C/c1cc(Br)c(O)c(Br)c1O)c1ccc2cc(-c3ccco3)ccc2c1
[1]
  max activation: 267%
[2]
  EC50: 2.6 µM

## O=C(Cc1ccccc1)Nc1ccccc1-c1cn2c(CN3CCNCC3)csc2n1
[1]
  max activation: 130%
[2]
  EC50: 14 µM

## O=C(N/N=C/c1cc(Br)c(O)c(Br)c1O)c1ccc2ncccc2c1
[1]
  max activation: 239%
[2]
  EC50: 55.2 µM

## O=C(N/N=C/c1cc(Br)c(O)c(Br)c1O)c1cc2ccccc2cc1O
[1]
  max activation: 375%
[2]
  EC50: 4.5 µM

## N#Cc1ccc2cc(C(=O)N/N=C/c3cc(Br)c(O)c(Br)c3O)ccc2c1
[1]
  max activation: 433%
[2]
  EC50: 4.4 µM

## COc1cc(OC)cc(C(=O)N/N=C/c2cc(Br)c(O)c(Br)c2O)c1
[1]
  max activation: 112%

## O=C(Nc1ccccc1-c1cn2c(CN3CCNCC3)csc2n1)c1cccc2cccnc12
[1]
  max activation: 208%
[2]
  EC50: 45 µM

## O=C(N/N=C/c1cc(Br)c(O)c(Br)c1O)c1ccc(Cl)cc1
[1]
  max activation: 174%
[2]
  EC50: 7 µM

## O=C(Nc1ccccc1-c1cn2c(CN3CCNCC3)csc2n1)c1cnc2ccccc2n1
[1]
  max activation: 781%

## O=C(N/N=C/c1cc(Br)c(O)c(Br)c1O)c1ccc2c(c1)Cc1ccccc1-2
[1]
  max activation: 212%
[2]
  EC50: 5.4 µM
[4]
  EC50: 16.5 µM
[5]
  max activation: 206%

## O=C(N/N=C/c1cc(Br)c(O)c(Br)c1O)c1ccc(C(F)(F)F)cc1
[1]
  max activation: 161%
[2]
  EC50: 20.5 µM

## O=C(Nc1ccccc1-c1cn2c(CN3CCNCC3)csc2n1)c1ccc2occc2c1
[1]
  max activation: 380%
[2]
  EC50: 6.9 µM

## Cc1ccc(C(=O)N/N=C/c2cc(Br)c(O)c(Br)c2O)cc1
[1]
  max activation: 161%
[2]
  EC50: 9.6 µM

## COc1c(Br)cc(/C=N/NC(=O)c2ccc(-c3ccccc3)cc2)c(O)c1Br
[1]
  max activation: 242%
[2]
  EC50: 28.1 µM

## COc1c(/C=N/NC(=O)c2ccc3cc(Br)ccc3c2)cc(Br)c(O)c1Br
[1]
  max activation: 298%
[2]
  EC50: 8.7 µM

## CS(=O)(=O)c1ccc2cc(C(=O)N/N=C/c3cc(Br)c(O)c(Br)c3O)ccc2c1
[1]
  max activation: 368%
[2]
  EC50: 2.3 µM

## O=C(N/N=C/c1cc(Br)c(O)c(Br)c1O)c1ccc(-c2ccc3c(c2)OCO3)cc1
[1]
  max activation: 380%
[2]
  EC50: 3.4 µM

## O=C(N/N=C/c1cc(Br)c(O)c(Br)c1O)c1ccc(-c2cccnc2)cc1
[1]
  max activation: 314%
[2]
  EC50: 2 µM

## O=C(N/N=C/c1cc(Br)c(O)c(Br)c1O)c1ccc2ccccc2c1
[1]
  max activation: 331%
[2]
  EC50: 1.6 µM

## COc1c(/C=N/NC(=O)c2ccc(-c3ccccc3)cc2)cc(Br)c(O)c1Br
[1]
  max activation: 191%
[2]
  EC50: 18.1 µM

## O=C(N/N=C/c1cc(Br)c(O)c(Br)c1O)c1ccc(-c2ccccn2)cc1
[1]
  max activation: 467%
[2]
  EC50: 2.3 µM

## O=C(Nc1ccccc1-c1cn2c(CN3CCNCC3)csc2n1)c1ccc2ccccc2n1
[1]
  max activation: 440%
[2]
  EC50: 0.99 µM

## COc1ccc2cc(C(=O)N/N=C/c3cc(Br)c(O)c(Br)c3O)ccc2c1
[1]
  max activation: 624%
[2]
  EC50: 0.9 µM
[6]
  Activity: Active

## O=C(N/N=C/c1cc(Br)c(O)c(Br)c1O)c1ccc(-c2ccco2)cc1
[1]
  max activation: 374%
[2]
  EC50: 2.1 µM

## N#Cc1ccc(O)c(-c2ccc(C(=O)N/N=C/c3cc(Br)c(O)c(Br)c3O)cc2)c1
[1]
  max activation: 196%
[2]
  EC50: 3.7 µM

## O=C(N/N=C/c1ccc(O)cc1O)c1ccc(-c2ccccc2)cc1
[1]
  max activation: 157%
[2]
  EC50: 10.4 µM

## COc1cccc(C(=O)Nc2ccccc2-c2cn3c(CN4CCNCC4)csc3n2)c1
[1]
  max activation: 928%
[2]
  EC50: 3.7 µM

## O=C(Nc1ccccc1-c1cn2c(CN3CCNCC3)csc2n1)c1cnc2ccccc2c1
[1]
  max activation: 301%
[2]
  EC50: 0.68 µM

## COc1c(Br)cc(/C=N/NC(=O)c2ccc3cc(Br)ccc3c2)c(O)c1Br
[1]
  max activation: 119%

## O=C(Nc1ccccc1-c1cn2c(CN3CCNCC3)csc2n1)c1ccccc1
[1]
  max activation: 322%
[2]
  EC50: 25 µM

## O=C(N/N=C/c1cc(Br)c(O)c(Br)c1O)c1cccc(-c2ccccc2)c1
[1]
  max activation: 212%
[2]
  EC50: 18.3 µM

## O=C(Nc1ccccc1-c1cn2c(CN3CCNCC3)csc2n1)C1CCCC1
[1]
  max activation: 383%
[2]
  EC50: 130 µM
